Experimental data as given in ChEMBL document CHEMBL4715729, “UPLC-QTOFMS(E)-Guided Dereplication of the Endangered Chinese Species Garcinia paucinervis to Identify Additional Benzophenone Derivatives” (J Nat Prod, 2016).

What was measured:
Assay type in all cases: functional, cell-based
[1] = system: MDA-MB-231; test: Cytotoxicity against human MDA-MB-231 cells assessed as reduction in cell viability measured after 48 hrs by WST assay; conditions: MDA-MB-231, 48 h
Outline: (§1)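 Cells grown at 37 °C, 5% CO2 with 10% fetal calf serum and penicillin/streptomycin: MCF7 and MDA-MB-231 in DMEM glucose, SKBR3 in DMEM F12 glutamine. Seeded at 12×10^3 cells/well, dosed after 24 h at 5–200 μM from DMSO stocks (DMSO […]) for 48 h. Doxorubicin positive control. Read-out was 10% WST for 1 h in the dark, absorbance at 440 nm. Triplicate, % inhibition versus control, IC50 estimated.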

[2] = system: SK-BR-3; test: Cytotoxicity against human SK-BR-3 cells assessed as reduction in cell viability measured after 48 hrs by WST assay; conditions: SK-BR-3, 48 h; outline: as §1
[3] = system: MCF7; test: Cytotoxicity against human MCF7 cells assessed as reduction in cell viability measured after 48 hrs by WST assay; conditions: MCF7, 48 h; outline: as §1

Measured: IC50

CC(C)=CCC/C(C)=C/CC1(CC=C(C)C)C(=O)C(C(=O)c2ccc(O)c(O)c2)=C2OC(C)(C)C(O)C3OC23C1=O (stereo not given)
< 10 µM: [1] | [2] | [3]

CC(C)=CCC/C(C)=C/C[C@]1(CC=C(C)C)C(=O)C2=C(OC(C)(C)C[C@H]2c2occc(=O)c2O)C(C(=O)c2ccc(O)c(O)c2)=C1O
< 10 µM: [1] | [2] | [3]

CC(C)=CCC/C(C)=C/C[C@]1(CC=C(C)C)C(=O)C(O)=C(C(=O)c2ccc(O)c(O)c2)C1=O
< 10 µM: [1] | [2] | [3]

CC(C)=CCC/C(C)=C/CC1(CC=C(C)C)C(=O)C(C(=O)c2ccc(O)c(O)c2)=C2OC(C)(C)CC3OC23C1=O (stereo not given)
< 10 µM: [1] | [2] | [3]

CC(C)=CCC/C(C)=C/C[C@@]1(CC=C(C)C)C(=O)C2=C(OC(C)(C)C[C@H]2c2occc(=O)c2O)C(C(=O)c2ccc(O)c(O)c2)=C1O
< 10 µM: [1] | [2] | [3]
